Assay outcomes (PubChem BioAssay)
Efa HMGR inh – inhibitors of E. faecalis class II HMGR, primary screen, biochemical, Enterococcus faecalis | purified E. faecalis HMGR, NADPH absorbance 340 nm kinetic | 190,000 compounds, 0.41% hits | inhibition, % at 10 µM | HMG-CoA reductase (Enterococcus faecalis, mvaE);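 active = inhibition above a set limit, the median over all tested compounds plus 3 SD, cut at about 9.5% in these data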;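 also: enzyme runs in reverse so mevalonate oxidation gives rising NADPH absorbance; 0% = complete reaction with DMSO and 100% = background rate lacking mevalonate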
Redox H2O2 prof – compounds producing H2O2 with reducing agent – biochemical, NIH compound library profiling, artefact control for MLSCN library redox annotation, primary screen | DTT-dependent redox cycling H2O2, phenol red/HRP absorbance; 100% = 100 µM peroxide control, 0% = buffer | activation, % at 10 µM | 200,000 compounds, 0.03% hits;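 active = activation of at least 50% relative to the plate's high and low controls in the primary single-dose screen; inactive = activation below 50%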;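 also: compound incubated with DTT at 0.8 mM final as the reducing agent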
p47phox inh – p47phox/p22phox peptide binding inhibitors, primary screen, biochemical, uHTS, NADPH oxidase regulatory subunit; Neutrophil cytosol factor 1 (Homo sapiens), P14598; fluorescence polarization, 2 h; inhibition, % at 24.7 µM; 220,000 compounds, 0.53% hits;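 active = inhibition above about 30%, limit read from the data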;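 also: 0% = p47phox with labelled peptide and 100% = labelled peptide alone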
Diaphorase act – compounds boosting diaphorase resazurin reduction – biochemical, uHTS, resorufin fluorescence, counter-screen for diaphorase-coupled primary assays, primary screen. AID 1229, 2008. Diaphorase/resazurin coupled assay, 16 min; active compounds read high; 1 = vehicle wells, 0 = NADH-free wells. 190,000 compounds, 0.005% hits. activation factor at 20 µM;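 active = diaphorase activity raised at least twofold by the compound at 20 µM; inactive = activation factor below 2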
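Material: bacterial diaphorase enzyme (C. kluyveri); amount: enzyme 0.07 U/mL final; reagent: NADH substrate 0.114 mM plus resazurin dye 0.1 mM, final; doses: single compound dose of 20 µM, 1% DMSO final; timing: 16 min enzyme reaction, ambient temperature; measured by: fluorescence of resorufin, 544 nm excitation, 590 nm emission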
PMI activator – activators of human PMI, primary screen, biochemical, fluorescence intensity, near-Km mannose 6-phosphate; Mannose-6-phosphate isomerase (Homo sapiens), P34949; purified human PMI, coupled resazurin fluorescence, 20 min; active compounds read high; 1 = vehicle control, 0 substrate-free wells; activation factor at 20 µM; 190,000 compounds, 0.005% hits; AID 1214, 2008;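 active = activation factor of 2 or more at 20 µM, relative to plate controls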
Target sequence (P34949 whole entry, looked up): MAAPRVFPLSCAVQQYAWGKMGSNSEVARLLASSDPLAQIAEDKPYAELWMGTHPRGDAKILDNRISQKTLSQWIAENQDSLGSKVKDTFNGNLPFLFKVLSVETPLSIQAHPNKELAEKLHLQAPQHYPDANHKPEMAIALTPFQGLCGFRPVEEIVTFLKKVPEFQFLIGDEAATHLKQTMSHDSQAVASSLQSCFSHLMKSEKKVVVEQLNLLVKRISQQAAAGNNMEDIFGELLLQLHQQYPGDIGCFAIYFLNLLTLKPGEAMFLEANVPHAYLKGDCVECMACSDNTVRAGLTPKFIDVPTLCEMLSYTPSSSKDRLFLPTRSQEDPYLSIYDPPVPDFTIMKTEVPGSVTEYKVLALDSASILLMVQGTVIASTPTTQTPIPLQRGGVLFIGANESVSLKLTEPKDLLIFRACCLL
PMI act satM6P – human PMI activators, high substrate, primary screen, biochemical, fluorescence intensity, near-saturating mannose 6-phosphate | coupled PMI enzyme assay, resazurin fluorescence, 20 min; active compounds read high; 1 = untreated enzyme, 0 = substrate-free blank | 190,000 compounds, 0.34% hits | AID 1216, 2008 | activation factor at 20 µM;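 active = activation factor of 2 or more at 20 µM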
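Material: human phosphomannose isomerase with PGI, G6PDH, diaphorase coupling enzymes; amount: PMI at 15 ng/mL final; also added: Mannose-6-phosphate 1.0 mM (near-saturating) plus 0.22 mM NADP+; incubation: enzyme reaction with compound 20 min at room temperature; signal: resorufin fluorescence (Ex 544/Em 590 nm) from resazurin via diaphorase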
Numbers without * were called inactive; . = no result shown. Most compounds without a hit are left out; they make up all but 1.2% or so of the library.

SMILES | Efa HMGR inh | Redox H2O2 prof | p47phox inh | Diaphorase act | PMI activator | PMI act satM6P
CC(=O)Nc1nc(CCN2C(=O)c3ccccc3C2=O)cs1 | -3 | 0 | 45* | 1.1 | 1.2 | 1.1
Cc1ccc2c(c1)/C(=N/N1C(=O)c3ccccc3C1=O)C(=O)N2 | -2 | 0 | 3 | 0.8 | 1 | 0.9
CCOC(=O)C1(C)/C(=N/Nc2ccc(Cl)cc2)C(=O)C(=O)N1c1ccccc1 (stereo not given) | -4 | -1 | -67 | 0.9 | 1.6 | 2.2*
Cc1ccc(N/N=C2\CCS(=O)(=O)c3sccc32)cc1 | -5 | -1 | -4 | 0.8 | 1.8 | 2.8*
CCc1ccc(C(=O)NC(CCSC)C(=O)OC)cc1 (stereo not given) | 5 | -1 | 6 | 1 | 1 | 1
CC(=O)Nc1ccc(NC(=O)COC(=O)CCc2nc3ccccc3s2)cc1 | -3 | 0 | -11 | 1 | 1.1 | 1.1
COCCCn1c(=NC(=O)c2ccncc2)c(C#N)cc2c(=O)n3cccc(C)c3nc21 | -6 | -1 | -11 | 0.9 | 1 | 1.3
O=C(Nc1cccnc1)c1cccc(S(=O)(=O)N2CCCCC2)c1 | 12* | -1 | 11 | 0.8 | 0.9 | 0.9
Oc1oc(C=Nc2ccc(F)cc2F)c2ccccc12 | 0 | -1 | -1 | 1 | 1.8 | 2.3*
CN1CCc2nc3sc(C(=O)C45CC6CC(CC(C6)C4)C5)c(N)c3cc2C1 | -8 | -2 | 48* | 1.1 | 1.2 | 1.4
O=C(O)c1cccc(Cn2c(Cl)c(/C=N/NC(=O)c3ccc(O)cc3)sc2=O)c1 | . | . | -6 | . | . | .
CCOCCCNC(=S)NCCCNc1nc2cc3c(cc2cc1C#N)OCO3 | 4 | 2 | -5 | 1 | 1.6 | 2.2*
O=C1CC(c2ccccc2Cl)=NN(c2ncnc3ccccc23)C1=O | -6 | -1 | -39 | 0.9 | 1.1 | 1
Cc1cc(C(=O)OCC(=O)NC2CCCCC2)c(C)o1 | 0 | 51* | -15 | 1 | 1.1 | 1.1
CCOc1ccc(N(CC(=O)N2CCN(c3ccccc3)CC2)S(=O)(=O)c2c(C)noc2C)cc1 | 1 | -1 | 43* | 0.8 | 1 | 1
C=C(C)CNC(=S)N/N=C1\CCCCc2ccccc21 | -1 | 0 | -3 | 0.7 | 0.8 | 0.9
CN1CCN(CC(=O)N2CCn3c4c(c5cc(C6CCCCC6)ccc53)CCCC42)CC1 (stereo not given) | 1 | 1 | 31* | 1.2 | 0.9 | 0.9
CCN(Cc1cc(=O)n2cc(Cl)c(C)c(Cl)c2n1)Cc1nc2ccccc2c(=O)[nH]1 | 10* | 0 | -12 | 0.8 | 1.2 | 0.8
N=c1c2c(-c3ccccc3)c(-c3ccccc3)n(Cc3ccco3)c2ncn1CCCn1ccnc1 | -2 | 0 | 6 | 1.1 | 1 | 0.9
CCCNC(=O)C12CCC(C)(c3nc4cc(C)c(C)cc4nc31)C2(C)C (stereo not given) | -2 | 0 | 1 | 0.9 | 1 | 1
CC(C)(C)c1ccc(OCc2cnc(Cl)s2)cc1 | -1 | 0 | -18 | 0.9 | 0.9 | 1
Cc1cccc(N(Cc2cc3ccccc3[nH]c2=O)C(=O)c2cccs2)c1 | . | . | -15 | . | . | .
O=C(O)c1cc(N/N=C/c2ccc(OCc3ccccc3)cc2)ccc1Cl | -5 | -1 | -13 | 0.9 | 1.7 | 2.5*
CCN(CC)CCOc1ccc(/C(=C(/Cl)c2ccccc2)c2ccccc2)cc1 | -5 | 0 | 51* | 1.3 | 1 | 1.1
O=C(Nc1nccs1)c1ccc(Br)o1 | -6 | 3 | -21 | 0.9 | 1.1 | 1.1
SMILES | Efa HMGR inh | Redox H2O2 prof | p47phox inh | Diaphorase act | PMI activator | PMI act satM6P
FC(F)(F)c1cc(-c2ccccc2)nc2nc(N3CCOCC3)sc12 | -1 | 0 | -2 | 1 | 1.1 | 1
Cc1nnc(SC/C=C/c2ccccc2)n(N)c1=O | 9.8* | 0 | 2 | 1.1 | 1.1 | 1.2
Cc1nc(N2CCN(C)CC2)c2sc(=S)n(C)c2n1 | 1 | 0 | 106* | 0.8 | 0.9 | 0.8
Cc1cc(O)c(/C=N/Nc2ccccc2)c(=O)o1 | 5 | 1 | 2 | 0.8 | 1.5 | 2*
COCCn1c(=O)[nH]c(=O)c2c1nc(-c1ccc(-c3ccc(Cl)cc3[N+](=O)[O-])o1)n2Cc1ccccc1 | 4 | 0 | -19 | 0.6 | 0.9 | 0.5
Cn1nc(N)c2c(-c3ccc(Cl)cc3)c(C#N)c(N)nc21 | -7 | -1 | 62* | 0.9 | 1.1 | 1
CCCc1ccc(/C=C2\C(=O)c3ccccc3C(O)=C2C(=O)OCC)cc1 | -2 | 2 | 3 | 0.5 | 0.9 | 1
N#Cc1c(NC(=O)CSc2ncn[nH]2)sc2c1CCCCC2 | 2 | -3 | -8 | 0.9 | 0.9 | 0.9
O=C(O)c1cc(-c2ccc(N3CCOCC3)cc2)nn1-c1ccc(F)cc1F | -12 | 0 | 2 | 0.8 | 0.9 | 0.9
CN(CCc1cn[nH]c1)Cc1nc(Cc2ccccc2)no1 | 2 | -1 | 19 | 0.9 | 0.9 | 0.9
O=C(C1CC1)N1CCC(C(O)(c2ccccc2)c2ccccc2)CC1 | -4 | 0 | -14 | 0.9 | 1 | 1
CCc1ccc(NC(=O)C2CCCN2S(=O)(=O)c2ccc3c(c2)n(C)c(=O)c(=O)n3C)cc1 (stereo not given) | . | . | 1 | . | . | .
CSc1n[nH]c(/N=C/c2oc(O)c3ccccc23)n1 | -2 | -1 | -6 | 0.9 | 1.6 | 1.6
COc1nc(Nc2nc3ccccc3c(=O)[nH]2)nc2ccc(C)cc12 | . | . | 31* | . | . | .
CCOC(=O)Nc1ccc(C)cc1NC(=O)OCC | -3 | -3 | -13 | 0.9 | 0.9 | 0.9
O=C1/C(=C/C=C/c2ccco2)SC(=S)N1c1ccc(O)cc1 | . | . | -63 | . | . | .
CCOC(=O)c1c(C)oc2c1c(CN1CCN(CCO)CC1)c(O)c1ccccc12 | -1 | 0 | 38* | 0.4 | 0.4 | 0.2
Cc1cc(N2CCC(C)CC2)c(F)cc1[N+](=O)[O-] | -7 | 8 | -3 | 0.9 | 0.9 | 0.9
CCSc1nnc(NC(=O)CN2C(=O)C3CC=CCC3C2=O)s1 (stereo not given) | 14* | 0 | -10 | 1 | 1 | 1
